From ChEMBL document CHEMBL4406804, “Discovery of a Potent Steroidal Glucocorticoid Receptor Antagonist with Enhanced Selectivity against the Progesterone and Androgen Receptors (OP-3633)” (J Med Chem, 2019)
The source made the active and inactive calls. No cut-off for these calls is given here.

How the values were obtained:
Assay type in all cases: cell-based
Glucocorticoid receptor = target: T1, Glucocorticoid receptor (Homo sapiens, UniProt P04150); assay: Antagonist activity at human glucocorticoid receptor expressed in CHO-K1 cells harboring firefly luciferase gene after 20 hrs by One-Glo luciferase reporter gene assay
T1 sequence (P04150 whole entry): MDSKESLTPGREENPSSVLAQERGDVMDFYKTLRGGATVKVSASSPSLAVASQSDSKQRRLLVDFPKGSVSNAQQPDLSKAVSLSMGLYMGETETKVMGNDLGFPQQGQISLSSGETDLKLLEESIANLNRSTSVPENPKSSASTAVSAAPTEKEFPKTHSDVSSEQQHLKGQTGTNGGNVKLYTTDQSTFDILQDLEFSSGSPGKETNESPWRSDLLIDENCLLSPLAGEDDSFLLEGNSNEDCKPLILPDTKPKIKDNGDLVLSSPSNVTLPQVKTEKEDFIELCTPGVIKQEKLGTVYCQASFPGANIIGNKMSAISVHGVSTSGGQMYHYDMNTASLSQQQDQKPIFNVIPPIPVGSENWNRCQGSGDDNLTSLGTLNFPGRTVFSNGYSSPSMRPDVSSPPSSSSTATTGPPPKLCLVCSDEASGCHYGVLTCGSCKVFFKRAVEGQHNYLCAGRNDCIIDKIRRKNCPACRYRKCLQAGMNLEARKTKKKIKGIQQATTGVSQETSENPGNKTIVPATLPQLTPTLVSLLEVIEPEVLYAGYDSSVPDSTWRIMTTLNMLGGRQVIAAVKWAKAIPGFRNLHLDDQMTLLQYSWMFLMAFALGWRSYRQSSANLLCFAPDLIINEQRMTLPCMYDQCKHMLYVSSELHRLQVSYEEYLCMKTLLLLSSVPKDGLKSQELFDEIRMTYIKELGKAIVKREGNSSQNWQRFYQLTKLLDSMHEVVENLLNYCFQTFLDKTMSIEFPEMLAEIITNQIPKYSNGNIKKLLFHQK

Homo sapiens = organism: Homo sapiens; assay: Selectivity ratio, ratio of IC50 for human androgen receptor in human LNCAP cells to IC50 for human glucocorticoid receptor expressed in CHO-K1 cells harboring firefly luciferase gene
Progesterone receptor = target: T2, Progesterone receptor (Homo sapiens, UniProt P06401); assay: Antagonist activity at human progesterone receptor expressed in CHO-K1 cells harboring firefly luciferase gene after 20 hrs by One-Glo luciferase reporter gene assay
T2 sequence (P06401 whole entry): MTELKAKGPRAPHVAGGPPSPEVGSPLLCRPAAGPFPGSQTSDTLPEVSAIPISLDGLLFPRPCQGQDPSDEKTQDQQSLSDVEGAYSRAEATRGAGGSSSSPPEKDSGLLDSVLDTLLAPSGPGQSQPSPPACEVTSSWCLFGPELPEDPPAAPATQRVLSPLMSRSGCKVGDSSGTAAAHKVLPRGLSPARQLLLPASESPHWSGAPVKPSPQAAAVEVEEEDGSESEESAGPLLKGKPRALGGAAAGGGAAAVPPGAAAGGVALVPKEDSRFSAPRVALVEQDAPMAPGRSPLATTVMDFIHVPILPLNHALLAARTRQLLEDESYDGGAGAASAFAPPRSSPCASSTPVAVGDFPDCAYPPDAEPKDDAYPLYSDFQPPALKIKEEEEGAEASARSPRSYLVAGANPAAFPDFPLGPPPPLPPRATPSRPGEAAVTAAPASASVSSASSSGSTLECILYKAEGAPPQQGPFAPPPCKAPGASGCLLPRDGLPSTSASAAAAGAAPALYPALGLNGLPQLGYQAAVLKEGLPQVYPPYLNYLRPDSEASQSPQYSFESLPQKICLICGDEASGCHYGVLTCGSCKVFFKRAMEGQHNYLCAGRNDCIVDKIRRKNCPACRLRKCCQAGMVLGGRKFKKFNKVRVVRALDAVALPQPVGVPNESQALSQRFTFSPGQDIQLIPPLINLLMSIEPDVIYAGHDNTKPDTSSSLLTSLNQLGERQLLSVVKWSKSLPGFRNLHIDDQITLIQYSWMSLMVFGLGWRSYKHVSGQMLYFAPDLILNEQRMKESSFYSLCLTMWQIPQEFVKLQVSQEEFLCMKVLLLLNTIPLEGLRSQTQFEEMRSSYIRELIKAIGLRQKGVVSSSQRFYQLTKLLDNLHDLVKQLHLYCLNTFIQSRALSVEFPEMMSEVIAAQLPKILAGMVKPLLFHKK
How it was run: (§1)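 Cell-based luciferase reporter assays for GR, AR and PR, run in agonist and antagonist modes. Potency and Emax are averages of at least two determinations, reported with SD.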

Androgen receptor [1] = target: T3, Androgen receptor (Homo sapiens, UniProt P10275); assay: Antagonist activity at human androgen receptor in human LNCAP cells harboring firefly luciferase gene after 20 hrs by One-Glo luciferase reporter gene assay; how it was run: as §1
T3 sequence (P10275 whole entry): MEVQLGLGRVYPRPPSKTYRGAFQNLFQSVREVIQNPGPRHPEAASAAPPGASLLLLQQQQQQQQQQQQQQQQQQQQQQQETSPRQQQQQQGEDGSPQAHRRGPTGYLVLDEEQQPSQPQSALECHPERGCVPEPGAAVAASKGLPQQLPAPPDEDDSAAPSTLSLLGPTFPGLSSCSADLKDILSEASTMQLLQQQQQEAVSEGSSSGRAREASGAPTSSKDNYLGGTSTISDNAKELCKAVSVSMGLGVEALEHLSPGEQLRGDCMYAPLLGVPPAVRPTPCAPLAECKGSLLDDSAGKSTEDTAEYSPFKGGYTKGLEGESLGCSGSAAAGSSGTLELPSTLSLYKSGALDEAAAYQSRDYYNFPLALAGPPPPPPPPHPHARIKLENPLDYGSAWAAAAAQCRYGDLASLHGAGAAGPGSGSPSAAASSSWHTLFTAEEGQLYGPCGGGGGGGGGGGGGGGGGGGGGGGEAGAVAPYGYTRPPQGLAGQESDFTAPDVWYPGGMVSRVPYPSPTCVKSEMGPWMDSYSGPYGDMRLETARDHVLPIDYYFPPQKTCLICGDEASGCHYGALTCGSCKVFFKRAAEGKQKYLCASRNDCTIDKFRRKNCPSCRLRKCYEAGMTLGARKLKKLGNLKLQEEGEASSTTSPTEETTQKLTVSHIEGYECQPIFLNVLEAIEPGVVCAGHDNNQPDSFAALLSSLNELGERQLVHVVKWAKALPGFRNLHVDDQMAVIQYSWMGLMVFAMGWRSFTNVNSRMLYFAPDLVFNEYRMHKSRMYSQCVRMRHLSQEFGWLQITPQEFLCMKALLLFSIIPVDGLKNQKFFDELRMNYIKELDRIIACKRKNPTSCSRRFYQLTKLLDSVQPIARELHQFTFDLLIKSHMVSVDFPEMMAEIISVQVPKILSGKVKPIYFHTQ

Androgen receptor [2] = target: T3, Androgen receptor; assay: Agonist activity at human androgen receptor in human LNCAP cells harboring firefly luciferase gene after 20 hrs by One-Glo luciferase reporter gene assay
Androgen receptor [3] = target: T3, Androgen receptor; assay: Agonist activity at human androgen receptor in human LNCAP cells harboring firefly luciferase gene after 20 hrs by One-Glo luciferase reporter gene assay relative to mifepristone; how it was run: as §1
[4] = target: T4, Progesterone receptor (Homo sapiens) (UniProt P06401); assay: Agonist activity at human progesterone receptor expressed in CHO-K1 cells harboring firefly luciferase gene after 20 hrs by One-Glo luciferase reporter gene assay; how it was run: as §1
T4 sequence (whole entry): T2 sequence (P06401 whole entry)

[5] = target: T5, Glucocorticoid receptor (Homo sapiens) (UniProt P04150); assay: Antagonist activity at human glucocorticoid receptor expressed in CHO-K1 cells harboring firefly luciferase gene assessed as inhibition of glucocorticoid receptor activity at 0.01 to 10000 nM after 20 hrs by One-Glo luciferase reporter gene assay relative to mifepristone; parameters: scale not given: the % may be the effect or the level left; how it was run: as §1
T5 sequence (whole entry): T1 sequence (P04150 whole entry)

Q: Which results are given for CCN(CC)c1ccc([C@H]2C[C@@]3(C)[C@@H](CC[C@@]3(O)C#CC(C)(C)C)[C@@H]3CCC4=CC(=O)CC[C@@H]4[C@H]32)cc1?
A: IC50 (Glucocorticoid receptor): 0.0139 µM; Ratio (Homo sapiens): 10 to 30; IC50 (Progesterone receptor): 0.006 µM; IC50 (Androgen receptor [1]): 0.263 µM; EC50 (Androgen receptor [2]): > 2.5 µM; Emax at 20 h (Androgen receptor [3]): 9.4%; agonist activity [4]: inactive

Q: Which IC50 (Glucocorticoid receptor) does the source give for CN1CCN(c2ccc([C@H]3C[C@@]4(C)[C@@H](CC[C@@]4(O)C#CC(C)(C)C)[C@@H]4CCC5=CC(=O)CC[C@@H]5[C@H]43)cc2)CC1 here?
A: 0.0358 µM

Q: What about the Ratio (Homo sapiens) of the same compound?
A: 10 to 30

Q: And the IC50 (Progesterone receptor)?
A: 0.0254 µM

Q: And the IC50 (Androgen receptor [1])?
A: 1.01 µM

Q: What about the EC50 (Androgen receptor [2]) of the same compound?
A: > 2.5 µM

Q: And the Emax at 20 h (Androgen receptor [3])?
A: 7.9%

Q: What about the agonist activity [4] of the same compound?
A: inactive

Q: CC(C)(C)C#C[C@]1(O)CC[C@H]2[C@@H]3CCC4=CC(=O)CC[C@@H]4[C@H]3[C@@H](c3ccc(N4CCN(S(C)(=O)=O)CC4)cc3)C[C@@]21C was tested. Which IC50 (Glucocorticoid receptor) did it give?
A: 0.0122 µM

Q: And the Activity [5]?
A: 100%

Q: What about the Ratio (Homo sapiens) of the same compound?
A: 10 to 30

Q: What about the IC50 (Progesterone receptor) of the same compound?
A: 0.0046 µM

Q: And the IC50 (Androgen receptor [1])?
A: 0.359 µM

Q: What about the EC50 (Androgen receptor [2]) of the same compound?
A: > 2.5 µM

Q: And the Emax at 20 h (Androgen receptor [3])?
A: 18.1%

Q: And the agonist activity [4]?
A: inactive

Q: What does the source list for CC#C[C@]1(O)CC[C@H]2[C@@H]3CCC4=CC(=O)CC[C@]4(C)[C@H]3[C@@H](c3ccc(N(C)C(C)C)cc3)C[C@@]21C?
A: IC50 (Glucocorticoid receptor): 0.0206 µM; IC50 (Progesterone receptor): 0.527 µM; IC50 (Androgen receptor [1]): 2.25 µM; EC50 (Androgen receptor [2]): 1.14 µM; Emax at 20 h (Androgen receptor [3]): 55.9%; agonist activity [4]: inactive

Q: How did the IC50 (Glucocorticoid receptor) turn out when CCC(C)(C)C#C[C@]1(O)CC[C@H]2[C@@H]3CCC4=CC(=O)CC[C@@H]4[C@H]3[C@@H](c3ccc(N(C)C)cc3)C[C@@]21C was run?
A: 0.0127 µM

Q: What about the Ratio (Homo sapiens) of the same compound?
A: 10 to 30

Q: What about the IC50 (Progesterone receptor) of the same compound?
A: 0.0211 µM

Q: And the IC50 (Androgen receptor [1])?
A: 0.175 µM

Q: And the EC50 (Androgen receptor [2])?
A: > 2.5 µM

Q: What about the Emax at 20 h (Androgen receptor [3]) of the same compound?
A: 7.3%

Q: What about the agonist activity [4] of the same compound?
A: inactive

Q: Which results are given for CC#C[C@]1(O)CC[C@H]2[C@@H]3CCC4=CC(=O)CC[C@]4(C)[C@H]3[C@@H](c3ccc(N(C)CCOC)cc3)C[C@@]21C?
A: IC50 (Glucocorticoid receptor): 0.0521 µM; IC50 (Progesterone receptor): 1.64 µM; IC50 (Androgen receptor [1]): 1.29 µM; EC50 (Androgen receptor [2]): > 2.5 µM; Emax at 20 h (Androgen receptor [3]): 20%; agonist activity [4]: inactive

Q: How did the IC50 (Glucocorticoid receptor) turn out when CC(C)C#C[C@]1(O)CC[C@H]2[C@@H]3CCC4=CC(=O)CC[C@]4(C)[C@H]3[C@@H](c3ccc(N(C)C)cc3)C[C@@]21C was run?
A: 0.062 µM

Q: And the IC50 (Progesterone receptor)?
A: 2.08 µM

Q: And the IC50 (Androgen receptor [1])?
A: > 5 µM

Q: What about the EC50 (Androgen receptor [2]) of the same compound?
A: > 2.5 µM

Q: And the Emax at 20 h (Androgen receptor [3])?
A: 8.3%

Q: And the agonist activity [4]?
A: inactive

Q: For CC#C[C@]1(O)CC[C@H]2[C@@H]3CCC4=CC(=O)CC[C@]4(C)[C@H]3[C@@H](OCc3ccc(Cl)cc3)C[C@@]21C, which IC50 (Glucocorticoid receptor) is on record?
A: 0.0176 µM

Q: And the IC50 (Progesterone receptor)?
A: 0.0082 µM

Q: And the IC50 (Androgen receptor [1])?
A: 0.085 µM

Q: What about the EC50 (Androgen receptor [2]) of the same compound?
A: 1.89 µM

Q: What about the Emax at 20 h (Androgen receptor [3]) of the same compound?
A: 47.8%

Q: And the agonist activity [4]?
A: inactive
